Drawing on ChEMBL document CHEMBL1154320, “Cytotoxic neo-clerodane diterpenoid alkaloids from Scutellaria barbata” (J Nat Prod, 2009), this text covers IC50 for seven compounds.

pIC50: −log10 of the molar value.

Holding throughout (format): functional, cell-based
The subject of one test is HT-29. Briefly: Cytotoxicity against human HT-29 cells after 72 hrs by methylene blue dye assay. As to conditions: HT-29, 72 h. A digest of the protocol:
(§1)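 Log-phase cells seeded at 5000 cells/mL/well in 24-well plates, exposed to a range of compound concentrations for 72 h. Growth read by methylene blue dye staining. IC50 (50% growth inhibition versus untreated control) read graphically; mean ± standard deviation of three independent replicates. IC50 above 10 µM taken as non-cytotoxic. Etoposide and cisplatin served as positive controls.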

Test [1] is described as follows: Cytotoxicity against human HONE1 cells after 72 hrs by methylene blue dye assay. As to conditions: HONE1, 72 h. In short, it runs like this: as §1
In the next test the test system is KB. Briefly: Cytotoxicity against human KB cells after 72 hrs by methylene blue dye assay. A digest of the protocol: as §1

A word on the pIC50: it is −log10 of the IC50, conventionally taken in molar units. In the case of `CC1=CCC[C@H]2[C@@]1(C)[C@@H](OC(=O)c1ccccc1)[C@H](O)[C@]1(C)O[C@@]3(COC(=O)C3)C[C@H](OC(=O)c3cccnc3)[C@]21C` [SCUTEHENANINE B], the pIC50 with HT-29 is 5.30; in test [1] it was 5.46; in the test on KB, 5.33.
The like results for `CC1=CCC[C@H]2[C@@]1(C)[C@@H](O)[C@H](OC(=O)c1cccnc1)[C@](C)(O)[C@]2(C)/C=C/C1=CC(=O)OC1` [SCUTEHENANINE A] were, in that order, 5.24, 5.51 and 5.35.
Turning to `CC(=O)O[C@H]1[C@H](OC(=O)c2cccnc2)[C@](C)(O)[C@](C)(/C=C/C2=CC(=O)OC2)[C@H]2CCC=C(C)[C@]12C` [6-O-ACETYLSCUTEHENANINE A], the pIC50 with HT-29 was 5.28; in test [1] it was 5.43; in the test on KB it was 5.49.
The like results for `COc1cc([C@@H]2c3cc4c(cc3[C@@H](O[C@@H]3O[C@@H]5CO[C@@H](C)O[C@H]5[C@H](O)[C@H]3O)[C@H]3COC(=O)[C@H]23)OCO4)cc(OC)c1O` [ETOPOSIDE] were, in that order, 5.64, 5.92 and 5.89.
The like results for `CC1=CCC[C@H]2[C@@]1(C)[C@@H](OC(=O)C(=O)C(C)C)[C@H](OC(=O)c1cccnc1)[C@](C)(O)[C@]2(C)/C=C/C1=CC(=O)OC1` were, in that order, 5.26, 5.40 and 5.38.
The like results for `CC1=CCC[C@H]2[C@@]1(C)[C@@H](OC(=O)c1cccnc1)[C@H](OC(=O)c1ccccc1)[C@](C)(O)[C@]2(C)[C@H]1CC2=C(O1)C(=O)OC2` [SCUTEHENANINE D] were, in that order, 5.19, 5.39 and 5.55.
On to `C=C1CCC[C@H]2[C@@]1(C)[C@@H](OC(=O)c1ccccc1)[C@H](O)[C@]1(C)O[C@@]3(COC(=O)C3)C[C@H](OC(=O)c3cccnc3)[C@]21C` [SCUTEHENANINE C], for which the pIC50 was 5.28 in the test with HT-29, 5.47 in test [1] and 5.54 in the test on KB.
